The nature of the data set: Toxicity liver stage against HepG2, at 10uM. The conditions noted are these: human, HepG2-A16-CD81EGFP cells; read-out: INHIBITION
Further details: test concentration 10 uM, cell line HepG2-A16-CD81EGFP. In kind it is cell-based. The method in brief:
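Uninfected HepG2-A16-CD81EGFP cells, 3 × 10^3 per well, 1536-well, plated on prespotted compound at 10 μM final, parasite-free screening media added to match infected plates; puromycin 10 μM positive, DMSO 0.5% negative; run in parallel with 48 h PbLuc assay at 37 °C, 5% CO2; viability by CellTiter-Glo luminescence, normalized to controls.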

The values that follow come from ChEMBL document CHEMBL4513216, “Probing the Open Global Health Chemical Diversity Library for Multistage-Active Starting Points for Next-Generation Antimalarials” (ACS Infect Dis, 2020).

SMILES strings stand for the structures.

Take `CC(C)CS(=O)(=O)N1CCC2(CN(c3cccc(F)c3)C(=O)CN2C)C1` (stereo unspecified): the cytotoxicity at 10 µM was -75.2%.
On to `NC(=O)c1cnc(NC2CC2)nc1CCNC(=O)CC1CCCC1`, for which the cytotoxicity at 10 µM amounted to 3.29%.
Consider `Cc1cccc(CN2CC[C@@H]3[C@@H]2CCN3Cc2cccs2)n1`, for which the cytotoxicity at 10 µM is -117%.
The figure for `Cc1nn(C)c(C)c1CC(=O)NCC1(C(N)=O)CCOCC1` is 0.63%; for `COc1ccnc(N2CCN(C(=O)Cc3csc(C)n3)CC2)n1` it is -15.6%; for `COc1cccc2ccc(CN3CCN(c4ncccc4C)CC3)nc12` it is -5.21%.
The result for `OC1CCN(CCCNc2nccc(C3CCCC3)n2)CC1` reads -1.81%; that for `CC(C)c1noc(CNc2cccc(-c3nnnn3C)c2)n1`, -5.47%.
The figure for `COc1c(CNC2CCCN(c3ncccn3)C2)c(C(C)C)nn1C` (stereo unspecified) is -9.94%; for `CCN1CC[C@@]2(C(=O)N3CCCC3)CCN(S(C)(=O)=O)CC[C@@H]12` it is -0.537%; for `Cc1nc(C)n(CCCNC(=O)C(C)n2ccnc2C(C)C)n1` (stereo unspecified) it is -4.97%.
Regarding `CN(C)CC1CN(c2ncnc3[nH]ccc23)CCO1` (stereo unspecified), the cytotoxicity at 10 µM was 0.89%.
Regarding `CC(=O)N1CCN(C(=O)NCc2csc(Br)c2)CC1`, the cytotoxicity at 10 µM is -6.31%.
Turning to `Cc1cc(OC(F)F)c(C(=O)N2CCC(CN(C)C)CC2)s1`, the cytotoxicity at 10 µM amounted to 6.04%.
The figure for `Cc1nc(C(=O)N2CCCC(c3ccc4sc(N)nc4n3)C2)co1` (stereo unspecified) is -11.9%.
For the compound `CCc1ccc(CN(C)Cc2nc(COc3ccccc3)no2)nc1`, the cytotoxicity at 10 µM was 6.58%.
The result for `CCN1CC2(CCC1=O)CCN(Cc1nncn1C)CC2` reads 4.46%; that for `O=C(c1ncn2c1CNS(=O)(=O)c1ccccc1-2)N1CCOCC1`, 8.28%; that for `CN1CCCC1(CCCc1cccnc1)C(=O)NCc1nccn1C` (stereo unspecified), 0.732%.
The result for `CSc1ccccc1NC(=O)CCN1CCC(C(=O)N(C)C)CC1` reads 6.47%.
The figure for `CCOc1cccc(CCNC(=O)Cc2ccn[nH]2)n1` is -27.2%; for `Cc1occc1C(=O)N1CCC2(CCN(Cc3nccs3)CC2)C1` it is -5.33%; for `COCCN(CCOC)C(=O)c1cnn(C)c1-n1c(C)ccc1C` it is -144%.
With `N#CCCN(Cc1cccnc1)C(=O)Cc1ccc(-n2cnnn2)cc1`, the cytotoxicity at 10 µM was 2.32%.
On to `Cc1nc2ccccn2c1CC(=O)N[C@@H]1CC[C@@H](N2CCCC2)[C@@H]1O`, for which the cytotoxicity at 10 µM is -12.4%.
The result for `CC(C)Cc1cc(CNC(=O)c2cccc3c2OCC3)no1` reads -47.9%; that for `Cc1ccc(-c2cc(C(=O)NCCCc3csc(N)n3)[nH]n2)o1`, 79.5%; that for `CC(NC(=O)NC1CCN(Cc2ccccn2)CC1)c1nncn1C` (stereo unspecified), 0.335%.
The result for `COc1ccc(C(=O)N2C[C@@H](c3ccccc3)[C@@H]3NCCCC[C@@H]32)cc1` reads -23.3%.
The result for `CCS(=O)(=O)N1Cc2nccn2CC(Cn2cncn2)C1` (stereo unspecified) reads 7.21%.
With `CS(=O)(=O)CCNC(=O)NCCc1cc2ccccc2o1`, the cytotoxicity at 10 µM is 2.8%.
With `CCC(NC(=O)NCc1ccoc1C)c1c(C)nn(C)c1C` (stereo unspecified), the cytotoxicity at 10 µM is -1.44%.
The figure for `Cc1cc(C2CCCN(CC(=O)N3CCCc4ccccc43)C2)n[nH]1` (stereo unspecified) is -4.14%.
The result for `CN(C)c1ccc(C(CNS(=O)(=O)c2cccs2)N2CCCC2)cc1` (stereo unspecified) reads 2.31%; that for `CN(c1nccc(-c2cnc3sc(Cl)cn3c2=O)n1)C1CCCCC1`, 1.36%.
The figure for `Cc1csc(N2CCCN(C(=O)CCN3CCCC3=O)CC2)n1` is 24.3%; for `COCc1noc(-c2ccc(N(C)Cc3cn(C)nc3C)nc2)n1` it is -9.75%; for `O=C1NCC2(CCCN(C(=O)c3ccc4c(c3)CCO4)C2)O1` (stereo unspecified) it is 2.32%.
For `CN1CCc2cc(C(=O)N(C)C)c(NCC3CC3)nc2CC1`, the cytotoxicity at 10 µM was determined as 7.8%.
On to `O=C1NCC2=Nc3ccccc3NC(c3ccc(O)cc3)C12` (stereo unspecified), for which the cytotoxicity at 10 µM turned out to be 3.63%.
The result for `Cc1nn(C)cc1C(=O)NC(CC(C)C)C(=O)Nc1cc[nH]n1` (stereo unspecified) reads -2.33%; that for `O=C(NCc1ccc2c(c1)OCO2)c1ccc(N2CCCCCC2)nc1`, -6.78%.
As for `Cc1ccc(CN2CC3(CCNCC3)CCC2=O)c(F)c1F`, the cytotoxicity at 10 µM stood at 4.95%.
Turning to `c1cncc(OCc2n[nH]c3c2CN(Cc2cccs2)C3)c1`, the cytotoxicity at 10 µM was -113%.
Turning to `CNC(=O)CN1CCOCC12CCN(Cc1ccncc1)CC2`, the cytotoxicity at 10 µM worked out at 3.07%.
The figure for `CS(=O)(=O)NC[C@H]1OC[C@@H]2CCN(CCc3ccccc3)C[C@@H]21` is -4.67%.
The figure for `CCS(=O)(=O)c1ccccc1N1CCC(NC(C)=O)CC1` is -5.31%; for `Cc1ncsc1C(=O)Nc1ccccn1` it is 11.3%.
Take `COCCC1(CO)CCCN(CCCc2ccccc2)C1` (stereo unspecified): the cytotoxicity at 10 µM is -1.4%.
The figure for `CC(C)N(Cc1cccnc1)C(=O)CNc1ccc(C#N)cc1` is 1.44%; for `COCCN(Cc1coc(-c2cccc(Cl)c2)n1)C1CC1` it is 3.92%.
The result for `COCCC(=O)N1CCCC1c1csc(Nc2ncccn2)n1` (stereo unspecified) reads -4.33%; that for `COC(=O)c1cccc(-c2c[nH]c(C)n2)c1`, -0.734%.
The result for `Fc1ccc(C2(CNCCc3cccs3)CCOC2)cc1` (stereo unspecified) reads -149%; that for `CCOC(=O)CN1CCC2(CC1)CC(=O)c1ccc(OC)cc1O2`, 6.2%.
As to `CN(CCN1CCOCC1)C(=O)CCCOCCc1ccccc1`, the cytotoxicity at 10 µM is -1.28%.
The result for `CN(C)Cc1cn2c(n1)CN(C(=O)Cc1ccsc1)CC2` reads -136%; that for `CC(C)(C)n1ncc2c(=O)[nH]c(N3CCC4(CCCCC4)C3)nc21`, -7.72%; that for `O=C([C@H]1C[C@H]2CN(c3ncc(F)cn3)C[C@@H]1O2)N1CCOCC1`, -109%.
For the compound `O=C(Nc1ccccn1)C1CCN(Cc2cc3c(cc2O)OCO3)CC1`, the cytotoxicity at 10 µM was found to be 7.19%.
Take `Cc1cnc(CN2CCN(c3nc(C)cs3)C(C)C2)cn1` (stereo unspecified): the cytotoxicity at 10 µM is 2.74%.
For the compound `Cn1c(=O)[nH]c(=O)n2c(CC(=O)Nc3c(Cl)cccc3Cl)cnc12`, the cytotoxicity at 10 µM came to 8.52%.
The figure for `COc1ccc(CC(=O)N2CCCC(n3cc(C)cn3)C2)c(OC)c1` (stereo unspecified) is -8.66%; for `Cc1ccc2c(c1)C(NCc1nnc3n1CCCCC3)CCCO2` (stereo unspecified) it is -3.39%.
The figure for `Cc1nn(CCC(=O)N2CCCC(OCc3cccnc3)C2)c(C)c1C` (stereo unspecified) is -5.47%.
In the case of `COc1ccc(NC(=O)c2ccccc2NCc2ncnn2C)cc1`, the cytotoxicity at 10 µM was 2.06%.
Regarding `O=C1O[C@@H]2CN(S(=O)(=O)N3CCCC3)C[C@@H]2N1CCc1cccc(Cl)c1`, the cytotoxicity at 10 µM is -2.9%.
The result for `CCc1cnc(N2CC3(CCN(C(=O)c4ccoc4)C3)C2)nc1` reads -8.37%; that for `O=C(NS(=O)(=O)c1ccccc1)c1ccccc1F`, 11.4%.
As for `Cc1cc(CNC2CCCN(Cc3noc(C4CC4)n3)C2)on1` (stereo unspecified), the cytotoxicity at 10 µM was -17.7%.
`CCN1C(=O)CCCC12CCCN(C(=O)c1ccsc1)C2` (stereo unspecified): the cytotoxicity at 10 µM was -153%.
The figure for `CNC(=O)c1cccnc1NCc1ccc(Cn2cccn2)cc1` is 17.9%; for `Cc1noc(C)c1CN(C)C(=O)NC1CCN(c2ncccn2)CC1` it is -19.1%.
The result for `O=C(Nc1ccc2c(c1)OCCO2)c1ccc(=O)[nH]n1` reads 18.1%; that for `Cc1c[nH]c(CN2CCCCC2CCn2cccn2)c(C)c1=O` (stereo unspecified), 3.69%.
As to `Nc1nc(CCCNC(=O)c2ccccc2C2CCNC2)cs1` (stereo unspecified), the cytotoxicity at 10 µM is -3.06%.
On to `COc1ccc(O[C@H]2COCCN(Cc3c[nH]c4ccccc34)C2)cc1`, for which the cytotoxicity at 10 µM is 1.82%.
The figure for `CCc1nnc2n1CCN(CC(=O)Nc1sccc1C#N)C2` is -7.67%.
The figure for `O=C(NCC1CC1)[C@H]1C[C@H]2OCC[C@H]2N(Cc2ccsc2)C1` is 2.47%; for `CN(Cc1ccccc1)CC1(O)CCCN(Cc2ccc(F)cc2)C1=O` (stereo unspecified) it is -14.6%; for `CNC(=O)c1ccc(C(=O)N2CCCC(n3nc(C)cc3C)C2)cn1` (stereo unspecified) it is -5.61%.
The result for `Cc1occc1C(=O)N1CCO[C@H]2[C@H](OCc3ccccn3)CC[C@@H]21` reads -104%.
In the case of `Cn1ccnc1CNc1nccc(-c2ncnn2C)n1`, the cytotoxicity at 10 µM is -6.47%.
The result for `CCC(CC)(CCCNC(=O)c1c(C)noc1C)C1OCCO1` reads 1.98%; that for `CCOCCN1Cc2cnn(C)c2C(COCC)C1` (stereo unspecified), -62.6%; that for `Cc1cccc(N2CCCC3(C2)CN(S(C)(=O)=O)CCO3)c1` (stereo unspecified), 10.2%.
The result for `COc1cc(C2SC(C)=Nc3c2c(=O)[nH]n3C2CCCC2)ccc1O` (stereo unspecified) reads 3.54%; that for `CC(C)(C)c1cn2c(n1)C(CNCc1cnn3ccccc13)CCC2` (stereo unspecified), -13.4%.
The result for `Cc1ccc(OCCn2cnc3oc(C)c(C(=O)O)c3c2=O)cc1` reads -8.17%; that for `O=C(Cn1cccn1)N(CCO)CCSc1ccc(Cl)cc1`, 0.513%; that for `CC(O)(CNc1ccc(Cl)c(C#N)n1)c1ccsc1` (stereo unspecified), 3.39%.
As to `CN(C)c1cccc(C(=O)NCC(O)c2cccs2)c1` (stereo unspecified), the cytotoxicity at 10 µM was found to be 16.6%.
On to `COc1cccc(Cn2[nH]c(C)c3c(NC(=O)C(C)OC)nnc2-3)c1` (stereo unspecified), for which the cytotoxicity at 10 µM is -2.03%.
The figure for `CCN(CC)CCN(CC(C)C)c1cc(C(F)(F)F)nc2ncnn12` is -5.39%; for `N#Cc1ccc(NCc2cc3n(n2)CCCN(C(=O)C2CCC2)C3)nc1` it is -127%; for `CC(C)(C(=O)N1CCC(C(N)=O)C1)c1ccccc1F` (stereo unspecified) it is 4.68%.
